In data set [1] the test system is Mus musculus. As to the kind of experiment: Neurotoxicity in NMRI mouse assessed as minimal motor impairment at 20 to 100 mg/kg, ip after 0.5 hrs by rotarod test. In kind it is toxicity, organism-based. Further details: dose 20-100 mg/kg, route intraperitoneal. To be noted: in vivo. The essentials: (§1)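 Rotarod motor-impairment test in mice given 20, 40 and 100 mg/kg doses, read 0.5 and 4 h after administration. The value recorded is the minimal dose producing toxicity in more than 50% of mice.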

Data set [2] concerns Mus musculus. Briefly: Anticonvulsant activity in ip dosed NMRI mouse assessed as dose required to cause protection against subcutaneous pentylene tetrazole-induced seizure after 4 hrs. It is filed as functional. As to conditions: read-out: MED. The essentials: (§2)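 Mice received 20, 40 and 100 mg/kg test doses. Seizures were induced by electrical shock (MES) or PTZ injection (scPTZ) at 0.5 and 4 h after dosing. The value recorded is the minimal dose protecting more than 50% of mice against seizure.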

In data set [3] the test system is Mus musculus. As to the kind of experiment: Anticonvulsant activity in ip dosed NMRI mouse assessed as dose required to cause protection against maximal electroshock-induced seizures after 4 hrs. It is filed as functional. To be noted: read-out: MED. The essentials:
as §2
(Protection in the maximal electroshock model is a classic sign of anticonvulsant action.)

Data set [4] can be described thus: Neurotoxicity in ip dosed NMRI mouse assessed as dose required to cause minimal motor impairment after 4 hrs by rotarod test. It is filed as toxicity, organism-based. As to conditions: in vivo, read-out: MTC50. The essentials:
as §1
(In general: In the rotarod test animals must keep their balance on a rotating rod.)

For data set [5], the system named is Mus musculus. As to the kind of experiment: Anticonvulsant activity in NMRI mouse assessed as protection against maximal electroshock-induced seizures at 20 to 100 mg/kg, ip after 0.5 hrs. In kind it is functional, organism-based. The essentials:
as §2

The subject of data set [6] is Mus musculus. Briefly: Anticonvulsant activity in ip dosed NMRI mouse assessed as dose required to cause protection against subcutaneous pentylene tetrazole-induced seizure after 0.5 hrs. It is filed as functional. To be noted: read-out: MED. Put shortly:
as §2

Data set [7] has as its system Mus musculus. Briefly: Anticonvulsant activity in NMRI mouse assessed as protection against subcutaneous pentylene tetrazole-induced seizure at 20 to 100 mg/kg, ip after 0.5 hrs. In kind it is functional, organism-based. Put shortly: as §2
Data set [8] concerns Mus musculus. As to the kind of experiment: Anticonvulsant activity in NMRI mouse assessed as protection against maximal electroshock-induced seizures at 20 to 100 mg/kg, ip after 4 hrs. It is filed as functional, organism-based. The essentials:
as §2

Data set [9] relates to Mus musculus. Briefly: Anticonvulsant activity in NMRI mouse assessed as protection against subcutaneous pentylene tetrazole-induced seizure at 20 to 100 mg/kg, ip after 4 hrs. In kind it is functional, organism-based. Put shortly: as §2
In data set [10] the test system is Mus musculus. Briefly: Neurotoxicity in NMRI mouse assessed as minimal motor impairment at 20 to 100 mg/kg, ip after 4 hrs by rotarod test. Also on record: dose 20-100 mg/kg, route intraperitoneal. As to conditions: in vivo. It is filed as toxicity, organism-based. The essentials: as §1

Molecules are shown by their SMILES. Active and inactive are the calls of the source. The rule behind the calls is not given here.

For the molecule `O=[N+]([O-])c1ccc(Cn2cc(CO/N=C/c3c(-c4ccc(F)cc4)nc4ccc(Br)cn34)nn2)cc1`, the Activity entry in the data set with Mus musculus [1] is on record as “Non-toxic”. The minimal effective dose in the data set with Mus musculus [2] came to 100 mg/kg; in the data set on Mus musculus [3], 100 mg/kg; with Mus musculus [6] it was 40 mg/kg. Besides, in data set [4], the TD50 at 4 h was found to be 100 mg/kg. For the same molecule, the outcome in the data set with Mus musculus [5] was inactive.

As to `Cc1ccc(-c2nc3c(C)cccn3c2/C=N/OCc2cn(Cc3ccc(C#N)cc3)nn2)cc1`, the Activity result with Mus musculus [1] was “Non-toxic”. Besides, the minimal effective dose with Mus musculus [2] is 100 mg/kg. For the same molecule, in data set [4], the TD50 at 4 h came to 100 mg/kg. Besides, the result in the data set on Mus musculus [5], in the data set on Mus musculus [7] and in the data set on Mus musculus [8] was inactive.

`Cc1cccn2c(/C=N/OCc3cn(Cc4ccc([N+](=O)[O-])cc4)nn3)c(-c3ccccc3)nc12`: the Activity result with Mus musculus [1] and with Mus musculus [10] was “Non-toxic” each time. Also, the outcome in the data set with Mus musculus [9], in the data set on Mus musculus [5], in the data set on Mus musculus [7] and in the data set with Mus musculus [8] was inactive.

Turning to `O/N=C/c1c(-c2ccccc2)nc2ccc(Br)cn12`, the Activity result in the data set on Mus musculus [1] and in the data set with Mus musculus [10] was “Non-toxic” throughout. In addition, the result in the data set on Mus musculus [9], with Mus musculus [5], with Mus musculus [7] and in the data set on Mus musculus [8] was inactive.

Turning to `Cc1ccc(Cn2cc(CO/N=C/c3c(-c4ccccc4)nc4c(C)cccn34)nn2)cc1`, the Activity result in the data set on Mus musculus [1] and in the data set on Mus musculus [10] was “Non-toxic” in each case. For the same molecule, the outcome with Mus musculus [9], with Mus musculus [5], with Mus musculus [7] and in the data set on Mus musculus [8] was inactive.

With `N#Cc1ccc(Cn2cc(CO/N=C/c3c(-c4ccc(F)cc4)nc4ccc(Br)cn34)nn2)cc1`, in the data set on Mus musculus [1], the Activity result is given as “Non-toxic”. In addition, the minimal effective dose in the data set on Mus musculus [2] and in the data set with Mus musculus [3] was 100 mg/kg each time. In addition, the TD50 at 4 h in data set [4] is 100 mg/kg. The result in the data set on Mus musculus [5] and with Mus musculus [7] was inactive.

For the molecule `Cc1ccc(Cn2cc(CO/N=C/c3c(-c4ccccc4)nc4ccc(Br)cn34)nn2)cc1`, the Activity result in the data set with Mus musculus [1] and with Mus musculus [10] was “Non-toxic” in each case. The result in the data set with Mus musculus [9], with Mus musculus [5], with Mus musculus [7] and in the data set on Mus musculus [8] was inactive.

With `C#CCO/N=C/c1c(-c2ccc(F)cc2)nc2ccc(Br)cn12`, the Activity entry in the data set with Mus musculus [1] and in the data set with Mus musculus [10] was “Non-toxic” throughout. Moreover, the result in the data set with Mus musculus [9], in the data set on Mus musculus [5] and with Mus musculus [8] was inactive. In addition, the minimal effective dose in the data set with Mus musculus [6] was 40 mg/kg.

With `Cc1ccc(Cn2cc(CO/N=C/c3c(-c4ccc(C)cc4)nc4c(C)cccn34)nn2)cc1`, the Activity entry in the data set on Mus musculus [1] and with Mus musculus [10] was “Non-toxic” in each case. The result with Mus musculus [9], with Mus musculus [5], in the data set on Mus musculus [7] and in the data set with Mus musculus [8] was inactive.

Regarding `Cc1cccn2c(/C=N/O)c(-c3ccccc3)nc12`, the Activity result in the data set on Mus musculus [1] and in the data set with Mus musculus [10] was “Non-toxic” in each case. For the same molecule, the result with Mus musculus [9], in the data set on Mus musculus [5], in the data set with Mus musculus [7] and in the data set on Mus musculus [8] was inactive.

As for `COc1ccc(Cn2cc(CO/N=C/c3c(-c4ccc(F)cc4)nc4ccc(Br)cn34)nn2)cc1`, the Activity entry in the data set with Mus musculus [1] and in the data set with Mus musculus [10] was “Non-toxic” each time. Further, the outcome in the data set on Mus musculus [9], in the data set with Mus musculus [5], in the data set with Mus musculus [7] and in the data set with Mus musculus [8] was inactive.

These data come from ChEMBL document CHEMBL2385051, “Facile synthesis of new imidazo[1,2-a]pyridines carrying 1,2,3-triazoles via click chemistry and their antiepileptic studies” (Bioorg Med Chem Lett, 2013).
